# Only a selection was taken, and hits are over-represented in it overall.
# S1P4 antag = S1P4 receptor antagonists, primary screen, cell-based; hit rate 0.26% among 220,000; Sphingosine 1-phosphate receptor 4 (Homo sapiens), O95977; S1P4-expressing cells, antagonist mode, reporter read-out; AID 1510, 2009; inhibition, % at 4.98 µM; in the data active = inhibition above about 29%
# Mdm2 ligase inh = MDM2-luciferase reporter signal enhancers, primary screen, MDM2 E3 ligase inhibitor project, cell-based, luminescence, 1536-well. hit rate 0.11% among 210,000. AID 1230, 2008. E3 ubiquitin-protein ligase Mdm2 (Homo sapiens), Q00987. cell-based MDM2 ubiquitination luciferase reporter, 2 h; 0 = plate control, 100 = twice control, blank-subtracted. signal enhancement, % at 5 µM;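 active = signal enhancement of 30% or more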;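 note: luminescence tracks abundance of the self-degrading MDM2-luciferase fusion protein; higher signal means inhibition of MDM2 E3 ligase activity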
# Target sequence (Q00987 whole entry, looked up, the tested form may be a part): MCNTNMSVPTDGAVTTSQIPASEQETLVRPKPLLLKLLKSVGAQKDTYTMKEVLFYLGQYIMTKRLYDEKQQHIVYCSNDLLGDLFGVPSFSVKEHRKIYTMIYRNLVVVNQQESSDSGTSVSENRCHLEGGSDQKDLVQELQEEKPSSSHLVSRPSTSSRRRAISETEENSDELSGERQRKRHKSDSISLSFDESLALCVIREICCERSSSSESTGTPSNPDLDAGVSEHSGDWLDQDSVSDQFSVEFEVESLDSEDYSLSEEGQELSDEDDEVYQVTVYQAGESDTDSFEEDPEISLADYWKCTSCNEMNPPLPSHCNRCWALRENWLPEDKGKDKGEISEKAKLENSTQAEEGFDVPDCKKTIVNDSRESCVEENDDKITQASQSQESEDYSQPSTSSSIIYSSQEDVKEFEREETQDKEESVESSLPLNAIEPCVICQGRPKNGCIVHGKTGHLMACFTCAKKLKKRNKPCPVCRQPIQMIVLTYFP
#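 Material: Stable MDM2–luciferase fusion reporter cells | Amount: 2000 cells seeded into each well | Dosing: One concentration, 5 µM, with 0.2% DMSO | Incubation: 4 h cell settling then 2 h compound exposure, 37 °C | Measured by: Luciferase luminescence | Read-out basis: % enhancement relative to plate controls after blank subtraction | Benchmarks: Control and blank well means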
# Lmaj promast = Leishmania major promastigote growth inhibition, primary screen. inhibition, % at 10 µM. Leishmania major promastigotes, resazurin fluorescence viability. hit rate 9% among 200,000. AID 1063, 2008; in the data active = inhibition above about 50%;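 note: promastigotes grown with compound for 44 hours at 28 °C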
# S1P3 antagonist = S1P3 receptor antagonists, primary screen, cell-based; Sphingosine 1-phosphate receptor 3 (Homo sapiens), Q99500; CHO S1P3 NFAT-BLA reporter, FRET fluorescence, antagonist mode; inhibition, % at 4.98 µM; hit rate 0.27% among 170,000; AID 485, 2006;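 active = inhibition above the plate cutoff, the mean inhibition of test wells on that plate plus 3 SD, cut at about 28% in these data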;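 note: cells challenged with S1P at its EC80 of 0.8 µM; blue over green emission ratio from cleaved BLA substrate after 4 h stimulation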
# S1P4 ag = S1P4 receptor agonists, primary screen, cell-based; AID 1509, 2009; S1P4-expressing cell line, agonist reporter assay; activation, % at 4.98 µM; hit rate 0.35% among 220,000; Sphingosine 1-phosphate receptor 4 (Homo sapiens), O95977; in the data active = activation above about 11%
# Numbers stand for hits; - = inactive; . = no result shown.
SMILES,S1P4 antag,Mdm2 ligase inh,Lmaj promast,S1P3 antagonist,S1P4 ag
CCCCN1C(=O)NC(NC(=O)c2ccco2)(C(F)(F)F)C1=O (stereo unspecified),-,-,-,.,-
O=S(=O)(Cc1ccccc1)N1CCN(Cc2ccc3c(c2)OCO3)CC1,-,-,92,.,-
Cc1cccc(NC(=S)N2CCn3cccc3C2c2cccnc2)c1 (stereo unspecified),-,-,89,-,-
O=C(Cn1cc2c(n1)CCCC2)NC1CCN(Cc2ccccc2)CC1,-,-,72,-,-
S=c1[nH]nc(COc2ccccc2)n1/N=C/C=C/c1ccccc1,-,-,-,-,-
O=C(N/N=C/c1cc(Cl)ccc1O)c1ccccc1Br,-,-,98.1,-,-
C=C(C)CN(CC)c1nc(N)c2c(N)nc3c(c2c1C#N)CC(=O)N3C12CC3CC(CC(C3)C1)C2,-,-,90.2,.,-
COc1ccc(C(=O)NC2CCCCCC2)cc1S(=O)(=O)N1CCCc2ccccc21,-,-,94,.,-
CC12CCC(C/C1=N\OC(=O)c1c(F)cccc1F)C2(C)C (stereo unspecified),-,-,.,-,-
O=C(Cc1csc(N2CCOCC2)n1)N/N=C/c1ccc(Cl)cc1Cl,-,-,69,.,-
CC1CCCN(CCOc2ccc3ccccc3c2Br)C1 (stereo unspecified),-,-,88,-,-
COc1cccc2sc(NNC(=O)COc3ccccc3)nc12,-,-,-,-,-
COc1cc(/C=N/n2cnc3scc(-c4cccs4)c3c2=O)cc(OC)c1OC,-,.,-,-,-
O=C(O)CNc1nc(-c2ccccc2)nc2c1oc1ccccc12,-,-,.,-,-
COc1cc(OC)cc(C(=O)NCC(=O)OCC(=O)/C=C2/N(C)c3ccccc3C2(C)C)c1,-,-,-,-,-
CCNC(=S)NCCN1CCOCC1,-,-,-,-,-
CCCCNC(=O)COC(=O)c1ccc(F)cc1Cl,-,-,-,-,-
c1ccc(-c2nc(NCC3CCCO3)c3oc4ccccc4c3n2)cc1 (stereo unspecified),-,-,55,.,-
O=C(/C=C/c1ccccc1)NCCN1CCOCC1,-,-,63.2,-,-
Cc1ccccc1OCC(O)Cn1c(=N)n(Cc2ccccc2)c2ccccc21 (stereo unspecified),-,-,.,-,-
Cc1cccc(/C=c2\s/c(=C\C(=O)C(C)(C)C)[nH]c2=O)c1,-,-,-,.,-
CC(=C/c1ccccc1)/C=N/Nc1nc(N2CCOCC2)nc(N2CCOCC2)n1,-,-,63,-,-
COc1ccccc1C(=O)ON=C1c2ccccc2-c2ccccc21,-,-,51,-,-
COc1ccc(/C=C/CN2CCC(CO)(Cc3ccccc3Cl)CC2)cc1,-,-,96,-,-
COc1ccc(S(=O)(=O)N(CCc2ccccc2)CC(=O)N/N=C/c2ccc3c(c2)OCO3)cc1,-,-,99,-,-
SMILES,S1P4 antag,Mdm2 ligase inh,Lmaj promast,S1P3 antagonist,S1P4 ag
COc1ccc(NC(=S)N(CCc2c(C)[nH]c3ccc(C)cc23)Cc2cccs2)cc1,-,.,54,-,-
FC(F)(F)c1ccnc(NCc2ccco2)n1,-,-,.,-,-
COc1ccc(-n2c(SCC(=O)NCc3ccco3)nc3c([nH]c4ccccc43)c2=O)cc1,-,-,-,.,-
CC(Sc1ccccc1)C(=O)N(CCC#N)Cc1cccnc1 (stereo unspecified),-,-,-,-,-
O=C(Cc1ccccc1F)Nc1nc(-c2cccnc2)cs1,-,-,52,-,-
Cc1ccc(C(C)C)cc1OCCCCN1CCCC1,-,-,99,-,-
COc1ccc(-n2nc([N+](=O)[O-])c(=NCCc3ccc(C)cc3)n2O)cc1,-,-,80,-,-
Cc1ccc(-c2cc(NC(=O)CCl)n(-c3ccccc3)n2)cc1,-,-,100.2,.,-
Cc1ccccc1OCC(=O)NCCN1CCCC1,-,-,-,-,-
O=C(CCNc1ccc(Cl)cc1)c1cccs1,-,-,-,-,-
COc1ccc(/C=N/NC(=O)c2ccc(CSc3nc(C)cc(C)n3)cc2)cc1O,-,-,-,-,-
CCCCn1cnc2c1c(=O)n(CC(=O)c1cc(C)n(C)c1C)c(=O)n2CC(C)C,-,-,96,-,-
Fc1ccc(OCCCCCN2CCCC2)cc1,-,-,87,.,-
O=C1CN2NC(=S)N(c3ccccc3)C2=CN1c1ccc(Cl)cc1,-,-,-,-,-
FC(F)(F)c1cccc(Cc2noc(CN3CCC(c4ccncc4)CC3)n2)c1,-,-,98.4,-,-
COC(=O)C(C)N(C(=O)c1ccc(C(=O)c2ccccc2)cc1)c1c(C)cccc1C (stereo unspecified),-,-,99.4,.,-
Cc1ccc(NCc2ccc(O)c3ncccc23)cc1C,-,-,-,-,-
O=C(CCN1CCC(c2ccccc2)C1)c1cccs1 (stereo unspecified),-,-,72,-,-
Cc1nn(C(C)C(=O)N2CCc3ccccc32)c(C)c1[N+](=O)[O-] (stereo unspecified),-,-,-,.,-
Cc1cccc(NC(=O)c2cccnc2)c1,-,-,-,-,-
CCOC(=O)C(=O)c1csc(NC(=O)COc2ccc(N(C)S(=O)(=O)c3ccc(F)cc3)cc2)n1,-,-,-,.,-
NC(=S)NCc1cccnc1,-,-,-,-,-
CCn1c(SCC(=O)N/N=C/c2ccc(OC)c(OC)c2)nc2ccccc21,-,-,97,.,-
CCOC(=O)N1CCN(c2c(NCC3CCN(Cc4cccc(C)c4)CC3)c(=O)c2=O)CC1,-,-,-,-,-
O=C(N/N=C/c1ccc(N2CCOCC2)cc1)C1CC1,-,-,-,-,-
SMILES,S1P4 antag,Mdm2 ligase inh,Lmaj promast,S1P3 antagonist,S1P4 ag
Cc1ccc(NC(=O)c2ccccc2OCC(=O)Nc2cccc(Cl)c2C)nc1,-,-,-,-,-
CCN1C(=O)/C(=C2/Sc3ccc(OC)cc3N2C)SC1=Nc1cccc(O)c1,-,-,99,-,-
O=C(CN1C(=O)C2CCCCC2C1=O)OCC(=O)c1ccc(Cl)s1 (stereo unspecified),-,-,-,-,-
COc1ccccc1CN1C[C@@H]2C[C@@H](c3ccc(C)cc3)N3CCC[C@@]23C1=O,-,-,-,-,-
CC(=O)N(c1ccc(C)cc1)S(=O)(=O)c1ccc(Cl)cc1,-,-,-,-,-
O=C(CSc1ncn[nH]1)Nc1ccccc1-c1ccccc1,-,.,-,.,-
NC(=O)[C@@H]1CCNc2c(I)cc([N+](=O)[O-])cc2C(=O)N[C@@H](CCC(=O)O)C(=O)N[C@@H](CO)C(=O)N1,-,.,-,-,-
O=C1C(c2ccc(F)cc2)N(Cc2ccc3c(c2)OCO3)C(=O)CN1C1CCCCCC1 (stereo unspecified),-,-,-,.,-
